In general, inhibition refers to the drop in the measured response relative to a control, in per cent. As a reminder, the Ki is a dissociation constant, usually derived from enzyme kinetics or from competition with a known ligand. A lower Ki goes with tighter binding.

Test [1] has as its system Adenosine receptor A2a (Bos taurus). The test is described as follows: Displacement of [3H]-CGS- 21680 from adenosine A2a receptor in bovine striatal membrane at 10 uM. The settings on record: Striatum.
In test [2] the target is T1, Adenosine receptor A1 (Bos taurus) (UniProt P28190).
T1 sequence (whole entry): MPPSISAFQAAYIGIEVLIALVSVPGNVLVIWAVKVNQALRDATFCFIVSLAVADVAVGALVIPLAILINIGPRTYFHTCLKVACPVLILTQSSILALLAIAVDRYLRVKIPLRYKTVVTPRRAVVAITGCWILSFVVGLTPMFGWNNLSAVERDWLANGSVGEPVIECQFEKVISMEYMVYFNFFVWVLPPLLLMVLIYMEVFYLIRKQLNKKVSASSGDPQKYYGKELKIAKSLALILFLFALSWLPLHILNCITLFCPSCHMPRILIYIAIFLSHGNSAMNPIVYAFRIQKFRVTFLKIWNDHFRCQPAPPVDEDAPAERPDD
As to the kind of experiment: Displacement of [3H]CHA from adenosine A1 receptor in bovine cortical membrane at 10 uM. It is filed as cell membranes. A digest of the protocol:
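Competition against [3H]CHA (31 Ci/mmol) for A1 sites in bovine cortical membranes. Compounds dissolved in DMSO, final DMSO ≤2%.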
(In general: In a radioligand displacement assay an active substance lowers the binding of a labelled ligand.)

For test [3], the target named is T2, Adenosine receptor A1 (Bos taurus, UniProt P28190).
T2 sequence (P28190 whole entry): T1 sequence (whole entry)
The test is described as follows: Displacement of [3H]CHA from adenosine A1 receptors was determined in bovine cortical membranes. The class given is cell membranes. A digest of the protocol: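 A1 affinity measured by displacement of [3H]CHA (31 Ci/mmol) from bovine cortical membranes. Compounds in DMSO, final ≤2%. At least six concentrations spanning 3 orders of magnitude were used. Ki is the mean ± SEM of four separate assays, each run in triplicate.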

The target in test [4] is Adenosine receptor A2a (Bos taurus). The test is described as follows: Displacement of [3H]-CGS- 21680 from adenosine A2a receptor of bovine striatal membrane.
In test [5] the target is T2, Adenosine receptor A1. As to the kind of experiment: Intrinsic activity towards Adenosine A1 receptor as displacement of [3H]DPCPX from bovine cortical membranes without GTP. Summed up: (§1)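 A1 binding in bovine cortical membranes with [3H]DPCPX as radioligand. Run with 1 mM GTP and without GTP, and the GTP shift was taken from comparing the two conditions. Compounds in DMSO, final ≤2%.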

Test [6] addresses T2, Adenosine receptor A1. As to the kind of experiment: Intrinsic activity towards Adenosine A1 receptor as displacement of [3H]DPCPX from bovine cortical membranes with 1 mM GTP. A digest of the protocol:
as §1

Test [7] addresses T2, Adenosine receptor A1. As to the kind of experiment: Intrinsic activity towards Adenosine A1 receptor using [3H]DPCPX from bovine cortical membranes without GTP. A digest of the protocol: as §1
Test [8] has as its system Adenosine receptor A3 (Bos taurus). As to the kind of experiment: Displacement of [125 I]AB-MECA from adenosine A3 receptor in bovine cortical membranes at 1 uM.
Test [9] deals with T1, Adenosine receptor A1 (Bos taurus). The test is described as follows: GTP shift for Adenosine A1 receptor. The class given is functional. Summed up: as §1

As for `Oc1cnnc2nc3ccccc3n12`, the values for the inhibition in [1] and in [2] were 0% and 34%, respectively.
For `Oc1ccc(-c2nnc3nc4ccccc4n3c2O)cc1O`, the Ki came to 470 nM in test [3] and 3.5 µM in [4].
`Cn1c2ccccc2n2c(=O)c(-c3ccc(O)c(O)c3)nnc12` displayed a Ki in test [3] of 459 nM.
Molecule `COc1ccc(-c2nnc3nc4ccccc4n3c2O)cc1OC` gave a Ki in test [3] of 1780 nM. The molecule also yielded an inhibition in [1] of 35%.
In the case of `C[C@H](Cc1ccccc1)Nc1ncnc2c1ncn2[C@@H]1O[C@H](CO)[C@@H](O)[C@H]1O` [(R)-PIA], the inhibition constant (Ki) in test [5] turned out to be 4.2 nM; in test [6], 19.9 nM.
For the molecule `COc1ccc(-c2nnc3nc4ccccc4n3c2O)cc1`, the inhibition came to 16% in test [1] and 30% in [2].
With `Cn1c2ccccc2n2c(=O)c(-c3ccsc3)nnc12`, in test [3], the Ki turned out to be 78 nM. In test [1], the inhibition amounted to 55%.
Take `Cn1c2ccccc2n2c(=O)cnnc12`: the inhibition was determined as 8% in test [1] and 0% in test [2].
`O=c1c(-c2ccccc2)nnc2n(Cc3ccccc3)c3ccccc3n12`: the Ki was found to be 274 nM in [3], 240 nM in test [5] and 184 nM in test [6].
Turning to `Oc1c(-c2ccccc2)nnc2nc3ccccc3n12`, the figures for the Ki in test [3], in test [7] and in test [6] were 85 nM, 141 nM and 197 nM, respectively.
With `Oc1c(-c2ccco2)nnc2nc3ccccc3n12`, affinity in test [3] was put at a Ki of 261 nM.
Consider `Cc1nnc2n(C)c3ccccc3n2c1=O`, for which the inhibition in [1] stood at 0%; in [2] it was 46%.
Turning to `Oc1ccc(-c2nnc3nc4ccccc4n3c2O)cc1`, in test [3], the Ki stood at 249 nM.
In [3], `O=c1c(-c2ccsc2)nnc2n(Cc3ccccc3)c3ccccc3n12` returned a Ki of 446 nM. In test [1], this molecule yielded an inhibition of 60%.
For `COc1ccc(-c2nnc3n(C)c4ccccc4n3c2=O)cc1OC`, the inhibition came to 18% in test [1] and 24% in [2].
In test [3], `Cn1c2ccccc2n2c(=O)c(-c3cccs3)nnc12` came in with a Ki of 233 nM. Also, the inhibition in test [1] was 19%.
Consider `Cn1c2ccccc2n2c(=O)c(-c3ccccc3)nnc12`, for which the Ki stood at 63 nM in [3], 93.1 nM in test [5] and 119 nM in [6]. The figures for the inhibition in [1] and in test [8] were 25% and 0%, respectively. Further, the GTP shift in test [9] is 1.3.
With `O=c1c(-c2ccco2)nnc2n(-c3ccccc3)c3ccccc3n12`, the affinity in test [3], expressed as Ki, was 315 nM.
For the molecule `Cc1nnc2nc3ccccc3n2c1O`, in [3], the affinity, expressed as Ki, was 3900 nM. In addition, the inhibition in test [1] is 39%.
Consider `O=c1c(-c2ccccc2)nnc2n(-c3ccccc3)c3ccccc3n12`, for which the values for the Ki in test [3], in [5] and in [6] were 18 nM, 24.7 nM and 25 nM, respectively.
Turning to `O=c1c(-c2ccc(O)cc2)nnc2n(Cc3ccccc3)c3ccccc3n12`, in test [3], the affinity corresponds to a Ki of 344 nM.
With `Cn1c2ccccc2n2c(=O)c(-c3ccc(Cl)cc3)nnc12`, the inhibition in test [1] worked out at 0%; in test [2] it was 66%.
As to `Oc1c(-c2cccs2)nnc2nc3ccccc3n12`, affinity in test [3] was put at a Ki of 293 nM.
On to `COc1ccc(-c2nnc3n(C)c4ccccc4n3c2=O)cc1`, for which, in test [3], the Ki was 2050 nM. This molecule returned an inhibition in test [1] of 7%.
In the case of `Oc1c(-c2ccsc2)nnc2nc3ccccc3n12`, the Ki in [3] was determined as 119 nM; in test [4] it was 5 µM.
For `O=c1c(-c2ccco2)nnc2n(Cc3ccccc3)c3ccccc3n12`, the Ki in [3] turned out to be 990 nM; in test [4] it was 1.24 µM.
`Oc1c(-c2ccc(Cl)cc2)nnc2nc3ccccc3n12`: the inhibition was 8% in [1] and 44% in test [2].
For the molecule `Cn1c2ccccc2n2c(=O)c(-c3ccco3)nnc12`, the Ki stood at 813 nM in test [3] and 6.3 µM in test [4].
For the molecule `Cn1c2ccccc2n2c(=O)c(-c3ccc(O)cc3)nnc12`, the affinity in test [3] corresponds to a Ki of 206 nM. The molecule also registered an inhibition in test [1] of 43%.

Source of the values: ChEMBL document CHEMBL1134334, “3-Aryl[1,2,4]triazino[4,3-a]benzimidazol-4(10H)-ones: a new class of selective A1 adenosine receptor antagonists” (J Med Chem, 2001).
